Converted amounts (≈) assume the structure as drawn.
Columns and labels:
[1] = tested on: Mycobacterium tuberculosis; experiment: Antimycobacterial activity against Mycobacterium tuberculosis H37Rv after 5 days by microplate alamar blue assay; format: functional; details: for MIC: Mycobacterium tuberculosis, H37Rv, 120 h
Method in brief: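 M. tuberculosis H37Rv in Middlebrook 7H9 broth; compounds serially diluted on plate at 0.2–100 […] (so in the source); isoniazid reference. Incubated 37 C, 5 days, then 1:1 alamar blue/10% Tween 80 added, further 24 h. Blue = no growth, pink = growth; MIC = lowest concentration preventing blue-to-pink change.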

Vero = experiment: Cytotoxicity against african green monkey Vero cells by MTT assay; format: cell-based; details: Chlorocebus sabaeus
A549 = experiment: Cytotoxicity against human A549 cells by MTT assay; format: cell-based

SMILES: C/C(=N\NC(=O)COc1ccc(O)cc1)c1ccc(-n2c(C)ccc2C)cc1
- -logMIC [1]: 4.602
- MIC [1]: 25 µg/mL (≈ 66.2 µM)

SMILES: C/C(=N\NC(=O)COc1ccc(C)cc1)c1ccc(-n2c(C)ccc2C)cc1
- -logMIC [1]: 5.505
- MIC [1]: 3.12 µg/mL (≈ 8.32 µM)

SMILES: C/C(=N\NC(=O)c1ccc(C)cc1)c1ccc(-n2c(C)ccc2C)cc1
- -logMIC [1]: 4.602
- MIC [1]: 25 µg/mL (≈ 72.4 µM)

SMILES: C/C(=N\NC(=O)COc1ccccc1Cl)c1ccc(-n2cccc2)cc1
- -logMIC [1]: 4.602
- MIC [1]: 25 µg/mL (≈ 68 µM)

SMILES: C/C(=N\NC(N)=S)c1ccc(-n2c(C)ccc2C)cc1
- -logMIC [1]: 4.301
- MIC [1]: 50 µg/mL (≈ 175 µM)

SMILES: C/C(=N\Nc1ccc([N+](=O)[O-])cc1[N+](=O)[O-])c1ccc(-n2cccc2)cc1
- -logMIC [1]: 4.903
- MIC [1]: 12.5 µg/mL (≈ 34.2 µM)

SMILES: C/C(=N\NC(=O)c1ccccc1)c1ccc(-n2cccc2)cc1
- -logMIC [1]: 4.301
- MIC [1]: 50 µg/mL (≈ 165 µM)

SMILES: Oc1cc(Cl)ccc1Oc1ccc(Cl)cc1Cl [TRICLOSAN]
- MIC [1]: 10 µg/mL (≈ 34.5 µM)

SMILES: C/C(=N\NC(N)=O)c1ccc(-n2cccc2)cc1
- -logMIC [1]: 4
- MIC [1]: 100 µg/mL (≈ 413 µM)

SMILES: C/C(=N\NC(=O)c1ccc(O)cc1)c1ccc(-n2c(C)ccc2C)cc1
- -logMIC [1]: 4.602
- MIC [1]: 25 µg/mL (≈ 72 µM)

SMILES: C/C(=N\NC(=O)COc1ccc(Cl)cc1)c1ccc(-n2c(C)ccc2C)cc1
- -logMIC [1]: 5.505
- MIC [1]: 3.12 µg/mL (≈ 7.89 µM)

SMILES: C/C(=N\NC(=O)c1ccncc1)c1ccc(-n2c(C)ccc2C)cc1
- -logMIC [1]: 4
- MIC [1]: 100 µg/mL (≈ 301 µM)

SMILES: C/C(=N\NC(=O)COc1ccc2ccccc2c1)c1ccc(-n2c(C)ccc2C)cc1
- IC50 (Vero): 255 µM
- IC50 (A549): 260 µM
- -logMIC [1]: 6.699
- MIC [1]: 0.2 µg/mL (≈ 0.486 µM)

SMILES: C/C(=N\NC(=O)COc1ccc(Br)cc1)c1ccc(-n2c(C)ccc2C)cc1
- -logMIC [1]: 5.204
- MIC [1]: 6.25 µg/mL (≈ 14.2 µM)

SMILES: C/C(=N\NC(=O)c1ccncc1)c1ccc(-n2cccc2)cc1
- -logMIC [1]: 4.301
- MIC [1]: 50 µg/mL (≈ 164 µM)

SMILES: C/C(=N\NC(=O)c1ccc(Cl)cc1)c1ccc(-n2c(C)ccc2C)cc1
- -logMIC [1]: 4.602
- MIC [1]: 25 µg/mL (≈ 68.3 µM)

SMILES: C/C(=N\Nc1ccccc1)c1ccc(-n2cccc2)cc1
- -logMIC [1]: 4.903
- MIC [1]: 12.5 µg/mL (≈ 45.4 µM)

SMILES: C/C(=N\NC(=O)COc1ccc(C)cc1)c1ccc(-n2cccc2)cc1
- -logMIC [1]: 4.903
- MIC [1]: 12.5 µg/mL (≈ 36 µM)

SMILES: C/C(=N\NC(=O)c1ccc(-n2c(C)ccc2C)cc1)c1ccc(-n2cccc2)cc1
- -logMIC [1]: 4.602
- MIC [1]: 25 µg/mL (≈ 63.1 µM)

SMILES: C/C(=N\NC(=O)c1ccc(Br)cc1)c1ccc(-n2c(C)ccc2C)cc1
- -logMIC [1]: 4.602
- MIC [1]: 25 µg/mL (≈ 60.9 µM)

SMILES: C/C(=N\NC(=O)c1ccc(C)cc1)c1ccc(-n2cccc2)cc1
- -logMIC [1]: 4.301
- MIC [1]: 50 µg/mL (≈ 158 µM)

SMILES: C/C(=N\NC(=O)COc1ccccc1)c1ccc(-n2c(C)ccc2C)cc1
- -logMIC [1]: 6.097
- MIC [1]: 0.8 µg/mL (≈ 2.21 µM)

SMILES: C/C(=N\NC(=O)c1ccc(Cl)cc1)c1ccc(-n2cccc2)cc1
- -logMIC [1]: 4.301
- MIC [1]: 50 µg/mL (≈ 148 µM)

SMILES: NNC(=O)c1ccncc1 [ISONIAZID]
- IC50 (Vero): > 450 µM
- IC50 (A549): > 450 µM
- MIC [1]: 0.25 µg/mL (≈ 1.82 µM)

SMILES: C/C(=N\NC(=O)COc1cccc2ccccc12)c1ccc(-n2c(C)ccc2C)cc1
- IC50 (Vero): 277 µM
- IC50 (A549): 269 µM
- -logMIC [1]: 6.699
- MIC [1]: 0.2 µg/mL (≈ 0.486 µM)

SMILES: C/C(=N\NS(=O)(=O)c1ccc(C)cc1)c1ccc(-n2cccc2)cc1
- -logMIC [1]: 6.097
- MIC [1]: 0.8 µg/mL (≈ 2.26 µM)

SMILES: C/C(=N\NS(=O)(=O)c1ccc(N)cc1)c1ccc(-n2cccc2)cc1
- -logMIC [1]: 5.204
- MIC [1]: 6.25 µg/mL (≈ 17.6 µM)

SMILES: C/C(=N\NC(=O)COc1ccc(O)cc1)c1ccc(-n2cccc2)cc1
- -logMIC [1]: 4.602
- MIC [1]: 25 µg/mL (≈ 71.6 µM)

SMILES: C/C(=N\NC(=O)c1ccccc1)c1ccc(-n2c(C)ccc2C)cc1
- -logMIC [1]: 4.602
- MIC [1]: 25 µg/mL (≈ 75.4 µM)

SMILES: C/C(=N\NC(=O)c1ccc(Br)cc1)c1ccc(-n2cccc2)cc1
- -logMIC [1]: 4.301
- MIC [1]: 50 µg/mL (≈ 131 µM)

SMILES: C/C(=N\NC(=O)COc1c(Cl)cc(Cl)cc1Cl)c1ccc(-n2cccc2)cc1
- -logMIC [1]: 4.301
- MIC [1]: 50 µg/mL (≈ 114 µM)

SMILES: C/C(=N\NC(=O)c1ccc(-n2cccc2)cc1)c1ccc(-n2c(C)ccc2C)cc1
- -logMIC [1]: 4.301
- MIC [1]: 50 µg/mL (≈ 126 µM)

SMILES: C/C(=N\NC(=O)COc1ccccc1Cl)c1ccc(-n2c(C)ccc2C)cc1
- -logMIC [1]: 4.301
- MIC [1]: 50 µg/mL (≈ 126 µM)

SMILES: C/C(=N\NS(=O)(=O)c1ccc(N)cc1)c1ccc(-n2c(C)ccc2C)cc1
- -logMIC [1]: 4.903
- MIC [1]: 12.5 µg/mL (≈ 32.7 µM)

SMILES: C/C(=N\NC(=O)c1ccc(O)cc1)c1ccc(-n2cccc2)cc1
- -logMIC [1]: 4.903
- MIC [1]: 12.5 µg/mL (≈ 39.1 µM)

SMILES: C/C(=N\NC(=O)COc1ccc(Br)cc1)c1ccc(-n2cccc2)cc1
- -logMIC [1]: 4.301
- MIC [1]: 50 µg/mL (≈ 121 µM)

SMILES: C/C(=N\NC(=O)COc1ccccc1)c1ccc(-n2cccc2)cc1
- -logMIC [1]: 4.903
- MIC [1]: 12.5 µg/mL (≈ 37.5 µM)

SMILES: C/C(=N\NC(N)=S)c1ccc(-n2cccc2)cc1
- -logMIC [1]: 4.301
- MIC [1]: 50 µg/mL (≈ 194 µM)

SMILES: CC(=O)Nc1ccc(S(=O)(=O)N/N=C(\C)c2ccc(-n3c(C)ccc3C)cc2)cc1
- -logMIC [1]: 6.097
- MIC [1]: 0.8 µg/mL (≈ 1.88 µM)

SMILES: C/C(=N\Nc1ccccc1)c1ccc(-n2c(C)ccc2C)cc1
- -logMIC [1]: 4.602
- MIC [1]: 25 µg/mL (≈ 82.4 µM)

SMILES: C/C(=N\NC(=O)c1ccc(-n2c(C)ccc2C)cc1)c1ccc(-n2c(C)ccc2C)cc1
- -logMIC [1]: 4.602
- MIC [1]: 25 µg/mL (≈ 58.9 µM)

SMILES: C/C(=N\NC(N)=O)c1ccc(-n2c(C)ccc2C)cc1
- -logMIC [1]: 4.301
- MIC [1]: 50 µg/mL (≈ 185 µM)

SMILES: C/C(=N\NS(=O)(=O)c1ccc(C)cc1)c1ccc(-n2c(C)ccc2C)cc1
- IC50 (Vero): 279 µM
- IC50 (A549): 277 µM
- -logMIC [1]: 6.398
- MIC [1]: 0.4 µg/mL (≈ 1.05 µM)

SMILES: C/C(=N\NC(=O)c1ccccc1Cl)c1ccc(-n2cccc2)cc1
- -logMIC [1]: 4.602
- MIC [1]: 25 µg/mL (≈ 74 µM)

SMILES: C/C(=N\NC(=O)c1cccnc1)c1ccc(-n2c(C)ccc2C)cc1
- -logMIC [1]: 4
- MIC [1]: 100 µg/mL (≈ 301 µM)

SMILES: C/C(=N\NC(=O)COc1c(Cl)cc(Cl)cc1Cl)c1ccc(-n2c(C)ccc2C)cc1
- -logMIC [1]: 4.903
- MIC [1]: 12.5 µg/mL (≈ 26.9 µM)

SMILES: CC(=O)Nc1ccc(S(=O)(=O)N/N=C(\C)c2ccc(-n3cccc3)cc2)cc1
- IC50 (Vero): 263 µM
- IC50 (A549): 257 µM
- -logMIC [1]: 6.699
- MIC [1]: 0.2 µg/mL (≈ 0.504 µM)

SMILES: C/C(=N\NC(=O)COc1cccc2ccccc12)c1ccc(-n2cccc2)cc1
- IC50 (Vero): 240 µM
- IC50 (A549): 243 µM
- -logMIC [1]: 6.398
- MIC [1]: 0.4 µg/mL (≈ 1.04 µM)

SMILES: C/C(=N\Nc1ccc([N+](=O)[O-])cc1[N+](=O)[O-])c1ccc(-n2c(C)ccc2C)cc1
- -logMIC [1]: 4.903
- MIC [1]: 12.5 µg/mL (≈ 31.8 µM)

SMILES: C/C(=N\NC(=O)c1cccnc1)c1ccc(-n2cccc2)cc1
- -logMIC [1]: 4.301
- MIC [1]: 50 µg/mL (≈ 164 µM)

SMILES: C/C(=N\NC(=O)COc1ccc2ccccc2c1)c1ccc(-n2cccc2)cc1
- IC50 (Vero): 249 µM
- IC50 (A549): 247 µM
- -logMIC [1]: 6.699
- MIC [1]: 0.2 µg/mL (≈ 0.522 µM)

SMILES: C/C(=N\NC(=O)COc1ccc(Cl)cc1)c1ccc(-n2cccc2)cc1
- -logMIC [1]: 4.903
- MIC [1]: 12.5 µg/mL (≈ 34 µM)

SMILES: C/C(=N\NC(=O)c1ccc(-n2cccc2)cc1)c1ccc(-n2cccc2)cc1
- -logMIC [1]: 4.903
- MIC [1]: 12.5 µg/mL (≈ 33.9 µM)

SMILES: C/C(=N\NC(=O)c1ccccc1Cl)c1ccc(-n2c(C)ccc2C)cc1
- -logMIC [1]: 4.903
- MIC [1]: 12.5 µg/mL (≈ 34.2 µM)

— ChEMBL document CHEMBL3098082, “Design, synthesis, molecular docking and 3D-QSAR studies of potent inhibitors of enoyl-acyl carrier protein reductase as potential antimycobacterial agents” (Eur J Med Chem, 2014)
